Data from ChEMBL document CHEMBL1141410, “Eremophilane-type sesquiterpene derivatives from the roots of Ligularia lapathifolia” (J Nat Prod, 2007).
pIC50: −log10 of the molar value.

Tests used:
Format in all cases: cell-based
[1] = Cytotoxicity against human MGC803 cells after 48 hrs by MTT colorimetric assay; settings: MGC-803, 48 h
Method in brief: (§1)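 Cells maintained in RPMI-1640 with 10% heat-inactivated FBS, penicillin and streptomycin at 37 °C, 5% CO2; exponentially growing cells seeded at 1 × 10^5 cells/mL, treated after 24 h at 0.1–100 or 0.15–150 mg/L, six replicate wells per point. After 48 h, MTT added for 4 h at 37 °C, then 10% SDS–0.01 M HCl overnight; A570 read, cytotoxicity % versus untreated cells.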

HepG2 = assay: Cytotoxicity against human HEPG2 cells after 48 hrs by MTT colorimetric assay; settings: HepG2, 48 h; method in brief: as §1
CCRF S-180 = assay: Cytotoxicity against mouse S180 cells after 48 hrs by MTT colorimetric assay; settings: CCRF S-180, 48 h; method in brief: as §1

CC1=C2[C@@H]3OC(=O)C4=CCC[C@H](C[C@]2(O)OC1=O)[C@@]43C
pIC50 [1]: < 4.00
pIC50 (HepG2): < 4.00
pIC50 (CCRF S-180): < 4.00

CCO[C@]12C[C@H]3CCC=C4C(=O)O[C@@H](C1=C(C)C(=O)O2)[C@]43C
pIC50 [1]: 4.27
pIC50 (HepG2): 4.39
pIC50 (CCRF S-180): 4.44

COC(=O)C1=CCC[C@@H]2CC(C(C)=O)=C[C@]12C
pIC50 [1]: 4.45
pIC50 (HepG2): 4.33
pIC50 (CCRF S-180): 4.70

CO[C@]12C[C@H]3CCC=C4C(=O)O[C@@H](C1=C(C)C(=O)O2)[C@]43C
pIC50 [1]: < 4.00
pIC50 (HepG2): 4.90
pIC50 (CCRF S-180): 4.14

C/C=C(/C)C(=O)OC1CC[C@@H]2CC(=O)C(C(C)C(=O)OC)=C[C@]2(C)C1C(=O)OC (stereo not given in full)
pIC50 [1]: < 4.00
pIC50 (HepG2): < 4.00
pIC50 (CCRF S-180): < 4.00
